Values after ≈ are worked out from the molar mass of the structure shown.
How the values were obtained:
HepG2 cells = assay: HepG2 cytotoxicity assay; format: cell-based; details: Homo sapiens, HepG2, 48 h, read-out: Ctox.: IC50 HepG2
Outline: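 HepG2 cells were harvested while actively growing, with monolayers kept ≤50 % confluent, in Eagle's MEM with 10 % FBS, 1 % NEAA and 1 % penicillin/streptomycin. They were seeded at about 3000 cells per well (1.2×10^5 cells mL−1) onto predispensed test compound. Plates were incubated 48 h at 37 °C, 80 % humidity and 5 % CO2, equilibrated 30 min at room temperature, then developed with CellTiter-Glo for 10 min before luminescence reading.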

M. tuberculosis H37Rv = M. tuberculosis H37Rv inhibition assay; format: cell-based; details: Mycobacterium tuberculosis, read-out: MIC H37Rv

Question: For `CO[C@H]1/C=C/O[C@@]2(C)Oc3c(C)c(O)c4c(O)c(c(/C=N/N5CCN(C)CC5)c(O)c4c3C2=O)NC(=O)/C(C)=C\C=C\[C@H](C)[C@H](O)[C@@H](C)[C@@H](O)[C@@H](C)[C@H](OC(C)=O)[C@@H]1C` [Rifampicin], which IC50 (HepG2 cells) is on record?
Answer: Its IC50 is over 256 µM.

Question: What about the MIC (M. tuberculosis H37Rv) of the same molecule?
Answer: Its MIC is 0.02 µM (≈ 0.0165 µg/mL).

Question: For `NNC(=O)c1ccncc1` [Isoniazid], which IC50 (HepG2 cells) is on record?
Answer: Its IC50 is 207 µM.

Question: What about the MIC (M. tuberculosis H37Rv) of the same molecule?
Answer: The MIC was 1.8 µM (≈ 0.247 µg/mL).
